Assay results as given in ChEMBL document CHEMBL1127013, “Glycosylated derivatives of benzophenone, benzhydrol, and benzhydril as potential venous antithrombotic agents” (1993).

Tests used:
Type in all cases: functional
Rattus norvegicus [1] = assay: Effective dose administered by intravenous route before injection of thrombogenic agent in rat model
Outline: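 Intravenous dosing in rats at various times before the factor Xa thrombogenic challenge. Thrombus was isolated from the vein segment, dried 24 h at 55 °C and weighed. ED50 was calculated by linear regression with 95% confidence limits.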

Rattus norvegicus [2] = assay: Percentage reduction of thrombus formation by weight in rat (intraperitoneal administration); parameters: concentration or dose not given beside the values
Outline: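 Rat venous stasis thrombosis model using a factor Xa thrombogenic challenge 4 h after intraperitoneal dosing in carboxymethylcellulose at 5 mL/kg. Dose was 100 mg/kg when the mouse lethal dose exceeded 800 mg/kg, otherwise 1/10 of LD50. Body temperature was kept near 37 °C. Thrombus was excised from the split vein, dried 24 h at 55 °C and weighed. Read-out is % reduction in thrombus weight, with 5–10 rats per lot.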

Rattus norvegicus [3] = assay: Antithrombotic activity was determined at 100 mg/kg for nonlethal dose in rat
Outline: (§1)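 Rats received 100 mg/kg intraperitoneally in (carboxymethyl)cellulose (5 mL/kg), for substances with a mouse lethal dose above 800 mg/kg. Factor Xa was injected 4 h later to induce venous thrombosis, with body temperature near 37 °C. Clamps were placed 15 min after partial flow was restored. The thrombus was excised, dried 24 h at 55 °C and weighed. The result is % reduction of thrombus weight, with 5–10 rats per lot.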

Rattus norvegicus [4] = assay: Antithrombotic activity at 100 mg/kg for nonlethal dose in rat; outline: as §1
Rattus norvegicus [5] = assay: Antithrombotic activity at 100 mg/kg in rat; outline: as §1
Rattus norvegicus [6] = assay: Effective dose administered orally (4h before injection of the thrombotic stimulus) with reduced thrombus weight in dose-related manner; settings: po
Rattus norvegicus [7] = assay: Antithrombotic activity at 1/10 mg/kg in rat
Outline: (§2)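 Rat venous thrombosis model with factor Xa as the thrombogenic stimulus, injected 4 h after intraperitoneal dosing in (carboxymethyl)cellulose vehicle (5 mL/kg). Dose was 1/10 of the mouse LD50. Body temperature was kept near 37 °C. The vein was clamped 15 min after partial flow was restored. The thrombus was dried 24 h at 55 °C and weighed. The result is % reduction of thrombus weight, with 5–10 rats per lot.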

Rattus norvegicus [8] = assay: Antithrombotic activity at 1/10 mg/kg for lethal dose in rat; outline: as §2

SMILES: O=C(O)C1OC(OC2C(COS(=O)(=O)O)OC(CO)C(NS(=O)(=O)O)C2O)C(OS(=O)(=O)O)C(O)C1CO (centres undefined)
- ED50 (Rattus norvegicus [1]): 0.15 mg/kg

SMILES: COc1ccc(C(=O)c2ccc(O[C@@H]3OC[C@@H](O)[C@H](O)[C@H]3O)cc2)cc1
- Activity (Rattus norvegicus [2]): 44%
- LD0 (Rattus norvegicus [3]): >800 mg

SMILES: O[C@@H]1[C@@H](O)[C@H](Oc2ccc(Cc3ccccc3Cl)cc2)OC[C@H]1O
- Activity (Rattus norvegicus [2]): 0%
- LD0 (Rattus norvegicus [3]): >800 mg

SMILES: Cc1cc(C(=O)c2ccccc2C)ccc1O[C@@H]1OC[C@@H](O)[C@H](O)[C@H]1O
- Activity (Rattus norvegicus [2]): 62%

SMILES: Cc1ccc(O[C@@H]2OC[C@@H](O)[C@H](O)[C@H]2O)c(C(=O)c2ccccc2C)c1
- Activity (Rattus norvegicus [2]): 0%
- LD0 (Rattus norvegicus [3]): >800 mg

SMILES: O=[N+]([O-])c1cccc(Cc2ccc(O[C@@H]3OC[C@@H](O)[C@H](O)[C@H]3O)cc2)c1
- Activity (Rattus norvegicus [2]): 32%
- LD0 (Rattus norvegicus [3]): >800 mg

SMILES: O=C(c1ccc(Cl)cc1)c1cccc(O[C@@H]2OC[C@@H](O)[C@H](O)[C@H]2O)c1
- Activity (Rattus norvegicus [2]): 0%
- LD50 (Rattus norvegicus [4]): 220 mg

SMILES: O=C(c1ccc(O[C@@H]2OC[C@@H](O)[C@H](O)[C@H]2O)cc1)c1cccc([N+](=O)[O-])c1
- Activity (Rattus norvegicus [2]): 39%
- LD0 (Rattus norvegicus [3]): >800 mg

SMILES: O=C(c1ccccc1)c1ccc(O[C@@H]2O[C@H](CO)[C@@H](O)[C@H](O)[C@H]2O)cc1
- Activity (Rattus norvegicus [2]): 25%
- LD0 (Rattus norvegicus [3]): >800 mg

SMILES: O=[N+]([O-])c1cccc(C(O)c2ccc(O[C@@H]3OC[C@@H](O)[C@H](O)[C@H]3O)cc2)c1 (some centres undefined)
- Activity (Rattus norvegicus [2]): 63%
- LD50 (Rattus norvegicus [5]): 600 mg

SMILES: O[C@@H]1[C@@H](O)[C@H](Oc2ccc(Cc3ccccc3)cc2)OC[C@H]1O
- Activity (Rattus norvegicus [2]): 12%
- LD0 (Rattus norvegicus [3]): >800 mg

SMILES: O=[N+]([O-])c1ccc(Cc2ccc(O[C@@H]3OC[C@@H](O)[C@H](O)[C@H]3O)cc2)cc1
- Activity (Rattus norvegicus [2]): 80%
- ED50 (Rattus norvegicus [6]): 24 mg/kg
- LD50 (Rattus norvegicus [5]): 650 mg

SMILES: O=C(c1ccc([N+](=O)[O-])cc1)c1cccc(O[C@@H]2OC[C@@H](O)[C@H](O)[C@H]2O)c1
- Activity (Rattus norvegicus [2]): 61%
- LD0 (Rattus norvegicus [3]): >800 mg

SMILES: O=C(c1ccc(O[C@@H]2OC[C@@H](O)[C@H](O)[C@H]2O)cc1)c1ccc([N+](=O)[O-])cc1
- Activity (Rattus norvegicus [2]): 0%
- LD0 (Rattus norvegicus [3]): >800 mg

SMILES: OC(c1ccc(Cl)cc1)c1ccc(O[C@@H]2OC[C@@H](O)[C@H](O)[C@H]2O)cc1 (some centres undefined)
- Activity (Rattus norvegicus [2]): 39%
- LD0 (Rattus norvegicus [3]): >800 mg

SMILES: O=C(c1ccc(O[C@@H]2OC[C@@H](O)[C@H](O)[C@H]2O)cc1)c1ccccc1Cl
- Activity (Rattus norvegicus [2]): 76%
- LD0 (Rattus norvegicus [3]): >800 mg

SMILES: COc1ccc(Cc2ccc(O[C@@H]3OC[C@@H](O)[C@H](O)[C@H]3O)cc2)cc1
- Activity (Rattus norvegicus [2]): 43%
- LD0 (Rattus norvegicus [3]): >800 mg

SMILES: Cc1cc(C(O)c2ccccc2C)ccc1O[C@@H]1OC[C@@H](O)[C@H](O)[C@H]1O (some centres undefined)
- Activity (Rattus norvegicus [2]): 14%
- LD50 (Rattus norvegicus [5]): 450 mg

SMILES: Cc1ccccc1C(=O)c1cccc(O[C@@H]2OC[C@@H](O)[C@H](O)[C@H]2O)c1
- Activity (Rattus norvegicus [2]): 0%
- LD0 (Rattus norvegicus [3]): >800 mg

SMILES: O=C(c1ccc(Cl)cc1)c1ccc(O[C@@H]2O[C@H](CO)[C@H](O)[C@H](O)[C@H]2O)cc1
- Activity (Rattus norvegicus [2]): 0%
- LD0 (Rattus norvegicus [3]): >800 mg

SMILES: O=[N+]([O-])c1ccc(C(O)c2ccc(O[C@@H]3OC[C@@H](O)[C@H](O)[C@H]3O)cc2)cc1 (some centres undefined)
- Activity (Rattus norvegicus [2]): 80%
- ED50 (Rattus norvegicus [1]): 17.8 mg/kg
- ED50 (Rattus norvegicus [6]): 48 mg/kg
- LD0 (Rattus norvegicus [3]): >800 mg

SMILES: O[C@@H]1[C@@H](O)[C@H](Oc2ccc(Cc3ccc(Cl)cc3)cc2)OC[C@H]1O
- Activity (Rattus norvegicus [2]): 22%
- LD0 (Rattus norvegicus [3]): >800 mg

SMILES: O=C(c1ccc(O[C@@H]2O[C@H](CO)[C@H](O)[C@H](O)[C@H]2O)cc1)c1ccc([N+](=O)[O-])cc1
- Activity (Rattus norvegicus [2]): 0%
- LD0 (Rattus norvegicus [3]): >800 mg

SMILES: O=C(c1ccc(O[C@@H]2OC[C@@H](O)[C@H](O)[C@H]2O)cc1)c1ccc(C(F)(F)F)cc1
- Activity (Rattus norvegicus [2]): 0%
- LD0 (Rattus norvegicus [3]): >800 mg

SMILES: O[C@@H]1[C@@H](O)[C@H](Oc2cccc(Cc3ccc(Cl)cc3)c2)OC[C@H]1O
- Activity (Rattus norvegicus [2]): 46%
- LD50 (Rattus norvegicus [5]): 500 mg

SMILES: O[C@@H]1[C@@H](O)[C@H](Oc2ccc(Cc3ccc(Cl)cc3Cl)cc2)OC[C@H]1O
- Activity (Rattus norvegicus [2]): 25%
- LD50 (Rattus norvegicus [5]): 640 mg

SMILES: O[C@@H]1[C@@H](O)[C@H](Oc2cccc(Cc3ccccc3)c2)OC[C@H]1O
- Activity (Rattus norvegicus [2]): 39%
- LD50 (Rattus norvegicus [5]): 200 mg

SMILES: O=C(c1ccc(Cl)cc1)c1ccc(O[C@@H]2OC[C@@H](O)[C@H](O)[C@H]2O)cc1
- Activity (Rattus norvegicus [2]): 37%
- LD0 (Rattus norvegicus [3]): >800 mg

SMILES: O=C(c1ccc(O[C@@H]2O[C@H](CO)[C@@H](O)[C@H](O)[C@@H]2O)cc1)c1ccc([N+](=O)[O-])cc1
- Activity (Rattus norvegicus [2]): 0%
- LD0 (Rattus norvegicus [3]): >800 mg

SMILES: OC(c1ccc(O[C@@H]2OC[C@@H](O)[C@H](O)[C@H]2O)cc1)c1ccc(Cl)cc1Cl (some centres undefined)
- Activity (Rattus norvegicus [2]): 37%
- LD50 (Rattus norvegicus [5]): 350 mg

SMILES: O=C(c1ccccc1)c1cccc(O[C@@H]2OC[C@@H](O)[C@H](O)[C@H]2O)c1
- Activity (Rattus norvegicus [2]): 60%
- LD0 (Rattus norvegicus [3]): >800 mg

SMILES: O=C(c1ccc(OC2O[C@H](CO)[C@@H](O[C@@H]3O[C@H](CO)[C@H](O)[C@H](O)[C@H]3O)[C@H](O)[C@H]2O)cc1)c1ccc([N+](=O)[O-])cc1 (some centres undefined)
- Activity (Rattus norvegicus [2]): 0%
- LD0 (Rattus norvegicus [3]): >800 mg

SMILES: OC(c1ccccc1)c1ccc(O[C@@H]2OC[C@@H](O)[C@H](O)[C@H]2O)cc1 (some centres undefined)
- Activity (Rattus norvegicus [2]): 37%
- LD0 (Rattus norvegicus [3]): >800 mg

SMILES: O=C(c1ccc(O[C@H]2O[C@H](CO)[C@@H](O)[C@H](O)[C@@H]2O)cc1)c1ccc([N+](=O)[O-])cc1
- Activity (Rattus norvegicus [2]): 0%
- LD0 (Rattus norvegicus [3]): >800 mg

SMILES: O=C(c1ccccc1)c1ccc(O[C@@H]2OC[C@@H](O)[C@H](O)[C@H]2O)cc1
- Activity (Rattus norvegicus [2]): 77%
- LD50 (Rattus norvegicus [7]): 750 mg

SMILES: O=C(c1ccc(O[C@@H]2O[C@H](CO)[C@@H](O)[C@H](O)[C@H]2O)cc1)c1ccc([N+](=O)[O-])cc1
- Activity (Rattus norvegicus [2]): 0%
- LD0 (Rattus norvegicus [3]): >800 mg

SMILES: OC(c1ccc(O[C@@H]2OC[C@@H](O)[C@H](O)[C@H]2O)cc1)c1ccccc1Cl (some centres undefined)
- Activity (Rattus norvegicus [2]): 51%
- LD0 (Rattus norvegicus [3]): >800 mg

SMILES: C[C@@H]1O[C@H](Oc2ccc(C(=O)c3ccc([N+](=O)[O-])cc3)cc2)[C@H](O)[C@H](O)[C@H]1O
- Activity (Rattus norvegicus [2]): 0%
- LD0 (Rattus norvegicus [3]): >800 mg

SMILES: Cc1ccc(C(=O)c2cccc(O[C@@H]3OC[C@@H](O)[C@H](O)[C@H]3O)c2)cc1
- Activity (Rattus norvegicus [2]): 0%
- LD0 (Rattus norvegicus [3]): >800 mg

SMILES: N#Cc1ccc(C(=O)c2ccc(O[C@@H]3OC[C@@H](O)[C@H](O)[C@H]3O)cc2)cc1
- Activity (Rattus norvegicus [2]): 0%

SMILES: O=C(c1ccc(O[C@H]2OC[C@@H](O)[C@H](O)[C@H]2O)cc1)c1ccc([N+](=O)[O-])cc1
- Activity (Rattus norvegicus [2]): 38%
- LD50 (Rattus norvegicus [8]): 600 mg

SMILES: OC(c1ccccc1)c1cccc(O[C@@H]2OC[C@@H](O)[C@H](O)[C@H]2O)c1 (some centres undefined)
- Activity (Rattus norvegicus [2]): 19%
- LD0 (Rattus norvegicus [3]): >800

SMILES: OC(c1ccc(Cl)cc1)c1cccc(O[C@@H]2OC[C@@H](O)[C@H](O)[C@H]2O)c1 (some centres undefined)
- Activity (Rattus norvegicus [2]): 0%
- LD0 (Rattus norvegicus [3]): >800 mg

SMILES: O=C(c1ccc(O[C@@H]2O[C@H](CO)[C@H](O[C@@H]3O[C@H](CO)[C@@H](O)[C@H](O)[C@H]3O)[C@H](O)[C@H]2O)cc1)c1ccc([N+](=O)[O-])cc1
- Activity (Rattus norvegicus [2]): 17%
- LD0 (Rattus norvegicus [3]): >800 mg

SMILES: O=C(c1ccc(Cl)cc1)c1ccc(O[C@@H]2O[C@H](CO)[C@@H](O)[C@H](O)[C@H]2O)cc1
- Activity (Rattus norvegicus [2]): 0%
- LD0 (Rattus norvegicus [3]): >800 mg

SMILES: Cc1ccc(C(=O)c2ccc(O[C@@H]3OC[C@@H](O)[C@H](O)[C@H]3O)cc2)cc1
- Activity (Rattus norvegicus [2]): 0%
- LD0 (Rattus norvegicus [3]): >800 mg

SMILES: O=C(c1ccc(O[C@@H]2OC[C@@H](O)[C@H](O)[C@H]2O)cc1)c1ccc(Cl)cc1Cl
- Activity (Rattus norvegicus [2]): 18%
- LD0 (Rattus norvegicus [3]): >800 mg
